Measurements taken from ChEMBL document CHEMBL1131028, “Nucleosides and nucleotides. 177. 9-(6,7-dideoxy-beta-D-allo-hept-5- ynofuranosyl)adenine: a selective and potent ligand for P3 purinoceptor-like protein” (J Med Chem, 1998).
Activity calls are given as the source filed them. The calls are words filed in the database; no cut-off is given here.

Tests used:
P3 purinoceptor = assay: Binding activity was evaluated on P3 purinoceptor-like protein from rat brain membranes by using [3H]NECA (40 nM).
Summary of the method: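 Partially purified P3LP: rat brain membranes solubilized in CHAPS, then hydroxylapatite chromatography; A1, A2A, A2B and A3 adenosine receptors and adenotin absent from the preparation.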

[1] = biological target: T1, Adenosine receptor A3 (Rattus norvegicus) (UniProt P28647); assay: Inhibition of [125I]AB-MECA (0.15 nM) binding to Adenosine A3 receptor of RBL-2H3 cell membranes; No inhibition at 10 uM; type: cell-based
T1 sequence (whole entry): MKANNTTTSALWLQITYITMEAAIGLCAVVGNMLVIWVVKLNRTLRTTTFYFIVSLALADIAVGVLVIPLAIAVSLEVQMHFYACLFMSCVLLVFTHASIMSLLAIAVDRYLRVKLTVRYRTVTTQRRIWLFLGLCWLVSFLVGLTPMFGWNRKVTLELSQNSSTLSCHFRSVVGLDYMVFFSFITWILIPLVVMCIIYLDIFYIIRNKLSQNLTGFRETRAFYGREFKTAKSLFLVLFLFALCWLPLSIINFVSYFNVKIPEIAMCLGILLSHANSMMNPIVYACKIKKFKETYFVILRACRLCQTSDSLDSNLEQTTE

Adenosine receptor A1 = biological target: T2, Adenosine receptor A1 (Rattus norvegicus, UniProt P25099); assay: Inhibition of [3H]- DPCPX binding to Adenosine A1 receptor ofrat brain membranes
T2 sequence (P25099 whole entry): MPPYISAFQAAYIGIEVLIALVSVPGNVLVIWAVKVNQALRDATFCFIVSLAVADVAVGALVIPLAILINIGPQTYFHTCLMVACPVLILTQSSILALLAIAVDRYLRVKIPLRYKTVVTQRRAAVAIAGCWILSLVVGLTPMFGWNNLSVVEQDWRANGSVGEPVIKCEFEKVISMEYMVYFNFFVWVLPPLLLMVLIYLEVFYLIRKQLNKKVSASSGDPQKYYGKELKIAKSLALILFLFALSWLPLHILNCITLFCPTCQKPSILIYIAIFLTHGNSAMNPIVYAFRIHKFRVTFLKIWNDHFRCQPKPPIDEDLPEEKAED

[2] = biological target: Adenosine receptor A2a (Rattus norvegicus) (UniProt P30543); conditions: Membrane, 100 uM
[3] = biological target: T1, Adenosine receptor A3 (Rattus norvegicus); assay: Inhibition of [125I]AB-MECA (0.15 nM) binding to Adenosine A3 receptor of RBL-2H3 cell membranes; No inhibition at 10 uM
[4] = biological target: T3, Adenosine receptor A2b (Rattus norvegicus) (UniProt P29276); assay: Activity against Adenosine A2B receptor as cAMP production in VA-13 cells; No inhibition at 100 uM; type: functional, cell-based
T3 sequence (whole entry): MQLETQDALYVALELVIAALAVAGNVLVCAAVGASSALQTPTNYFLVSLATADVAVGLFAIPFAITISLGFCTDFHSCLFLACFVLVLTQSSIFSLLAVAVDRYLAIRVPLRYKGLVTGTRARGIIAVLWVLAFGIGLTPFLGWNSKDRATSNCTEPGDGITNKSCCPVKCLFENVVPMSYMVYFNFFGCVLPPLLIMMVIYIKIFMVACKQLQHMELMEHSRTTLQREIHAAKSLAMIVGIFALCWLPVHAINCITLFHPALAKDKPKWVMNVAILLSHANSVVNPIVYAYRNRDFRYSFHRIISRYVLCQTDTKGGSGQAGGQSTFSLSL

[5] = biological target: T4, Adenosine receptor A1 (Rattus norvegicus) (UniProt P25099); assay: Inhibition of [3H]- DPCPX binding to Adenosine A1 receptor of rat brain membranes at 10 uM; type: cell membranes; conditions: Membrane
T4 sequence (whole entry): T2 sequence (P25099 whole entry)
Summary of the method: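 Rat brain membranes labelled with [3H]DPCPX (2 nM) to measure A1 receptor binding; test compound displacement read as percent inhibition at a single concentration.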

Chain of Adenosine receptor A2a (Rattus norvegicus) (P30543 whole entry): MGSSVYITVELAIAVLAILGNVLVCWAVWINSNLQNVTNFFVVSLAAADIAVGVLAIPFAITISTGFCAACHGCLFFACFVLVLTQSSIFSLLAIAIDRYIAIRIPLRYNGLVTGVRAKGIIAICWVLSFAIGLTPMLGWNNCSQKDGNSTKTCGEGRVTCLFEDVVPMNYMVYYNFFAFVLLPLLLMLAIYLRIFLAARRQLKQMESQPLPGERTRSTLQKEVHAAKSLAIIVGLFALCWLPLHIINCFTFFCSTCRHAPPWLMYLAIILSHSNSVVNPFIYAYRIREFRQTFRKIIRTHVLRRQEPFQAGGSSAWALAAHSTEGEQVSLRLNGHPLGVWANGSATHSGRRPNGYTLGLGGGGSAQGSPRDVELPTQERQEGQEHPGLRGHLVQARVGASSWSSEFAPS

| Ki (P3 purinoceptor) [nM] | SMILES | further results |
| --- | --- | --- |
| 81 | [N-]=[N+]=NC[C@H]1OC(n2cnc3c(N)ncnc32)[C@H](O)[C@@H]1O (stereo not given in full) |  |
| 64 | N#C[C@H]1OC(n2cnc3c(N)ncnc32)[C@H](O)[C@@H]1O (stereo not given in full) |  |
| 1100 | CCCSC[C@H]1OC(n2cnc3c(N)ncnc32)[C@H](O)[C@@H]1O (stereo not given in full) |  |
| 64 | NC(=O)[C@H]1OC(n2cnc3c(N)ncnc32)[C@H](O)[C@@H]1O (stereo not given in full) |  |
| 54 | Nc1ncnc2c1ncn2C1O[C@H](CSc2ccccc2)[C@@H](O)[C@H]1O (stereo not given in full) |  |
| 19 | C#C[C@H](O)[C@H]1OC(n2cnc3c(N)ncnc32)[C@H](O)[C@@H]1O (stereo not given in full) | inhibition [1]: inactive; Inhibition (Adenosine receptor A1): 33%; inhibition [2]: 40% |
| 84 | Nc1ncnc2c1ncn2C1O[C@H](CCl)[C@@H](O)[C@H]1O (stereo not given in full) |  |
| 21000 | CN(C)C(=O)[C@H]1OC(n2cnc3c(N)ncnc32)[C@H](O)[C@@H]1O (stereo not given in full) |  |
| 70 | Nc1ncnc2c1ncn2C1O[C@H](CSCc2ccccc2)[C@@H](O)[C@H]1O (stereo not given in full) |  |
| 280 | C#C[C@H]1OC(n2cnc3c(N)ncnc32)[C@H](O)[C@@H]1O (stereo not given in full) |  |
| 51 | CNC(=O)[C@H]1O[C@@H](n2cnc3c(N)ncnc32)[C@H](O)[C@@H]1O |  |
| 450 | C#C[C@@H](O)[C@H]1OC(n2cnc3c(N)ncnc32)[C@H](O)[C@@H]1O (stereo not given in full) | inhibition [3]: inactive; inhibition [4]: inactive; inhibition [5]: 21%; inhibition [2]: 40% |

| SMILES | Ki (P3 purinoceptor) [nM] | further results |
| --- | --- | --- |
| CCNC(=O)[C@H]1O[C@@H](n2cnc3c(N)ncnc32)[C@H](O)[C@@H]1O [NECA] | 37 |  |
